Source: ChEMBL document CHEMBL5620404, “New 4-(N-cinnamoylbutyl)aminoacridines as potential multi-stage antiplasmodial leads” (Eur J Med Chem, 2023)
Activity calls are given as the source filed them. The calls are words filed in the database; no cut-off is given here.

What was measured:
Plasmodium falciparum [1] = assay: Antiplasmodial activity against blood stage chloroquine-sensitive Plasmodium falciparum 3D7 infected in human erythrocyte incubated for 48 hrs by Syto11 staining based flow cytometry analysis; assay type: functional, organism-based; conditions: 3D7, Erythrocyte
How it was run: (§1)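 3D7 asexual parasites grown in group B erythrocytes, 3% hematocrit, RPMI with 0.5% Albumax II and 2 mM L-glutamine, 37 °C, 5% O2/5% CO2/90% N2. Rings synchronized by 5% sorbitol, then exposed 48 h to compounds (0.0000256–10 μM). Syto11 nuclear stain and flow cytometry (488 nm excitation, 530/30 emission). Inhibition scaled to untreated (0%) and chloroquine-treated (100%) cultures; IC50 by sigmoidal fit.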

Plasmodium berghei [2] = assay: Antiplasmodial activity against firefly luciferase expressing liver stage Plasmodium berghei infected in human Huh-7 cells assessed as reduction in parasite growth at 1 to 10 uM measured after 48 hrs post infection by […] luminescence assay; assay type: functional, organism-based; conditions: dose 1-10 µM
How it was run: (§2)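 Huh7 cells in supplemented RPMI 1640 seeded the day before; ~1 h before infection, medium switched to infection medium with gentamicin, amphotericin B and compound. Cells then infected with PbGFP-Luccon sporozoites from Anopheles stephensi salivary glands. At 48 h, parasite load read as luciferase luminescence in lysates, normalized to 0.01% DMSO control; IC50 by nonlinear regression.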

Huh-7 = assay: Cytotoxicity against human Huh-7 cells assessed as reduction in cell confluency at 10 uM measured after 48 hrs by Alamar blue staining based analysis relative to control; assay type: functional; design: scale not given: the % may be the effect or the level left
Plasmodium falciparum [3] = assay: Antiplasmodial activity against Plasmodium falciparum NF54-gexp02-Tom gametocytes infected in human erythrocyte at 5 uM by giemsa staining based light microscopy analysis relative to control; assay type: functional
Plasmodium berghei [4] = assay: Antiplasmodial activity against firefly luciferase expressing liver stage Plasmodium berghei infected in human Huh-7 cells assessed as reduction in parasite growth measured after 48 hrs post infection by […] luminescence assay; assay type: functional, organism-based; conditions: Huh-7, 48 h; how it was run: as §2
Plasmodium falciparum [5] = assay: Antiplasmodial activity against Plasmodium falciparum NF54-gexp02-Tom gametocytes infected in human erythrocyte by giemsa staining based light microscopy analysis; assay type: functional, organism-based
How it was run: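 NF54-gexp02-Tom line (tdTomato under early gametocyte promoter) grown in group B human erythrocytes, 3% hematocrit, RPMI with 10% human plasma and 2 mM choline chloride, 37 °C, 5% O2/5% CO2/90% N2. Sexual conversion induced by choline removal plus sorbitol synchronization; compounds 0.0048–100 μM present throughout.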

Plasmodium falciparum [6] = assay: Antiplasmodial activity against blood stage chloroquine-sensitive Plasmodium falciparum 3D7 infected in human erythrocyte; assay type: functional, organism-based; conditions: 3D7, Erythrocyte; how it was run: as §1
Plasmodium berghei [7] = assay: Antiplasmodial activity against firefly luciferase expressing liver stage Plasmodium berghei infected in human Huh-7 cells measured after 48 hrs post infection by […] luminescence assay; assay type: functional, organism-based; conditions: Huh-7, 48 h; how it was run: as §2

IC50 (Plasmodium falciparum [1]) [nM] | IC50 (Plasmodium falciparum [5]) [nM] | IC50 (Plasmodium falciparum [6]) [nM] | SMILES | Activity (Plasmodium berghei [2]) | Activity (Huh-7) [%] | Activity (Plasmodium falciparum [3]) [%] | IC50 (Plasmodium berghei [4]) [nM] | IC50 (Plasmodium berghei [7]) [nM]
5830 | – | – | COc1cc(NCCCCNC(=O)/C=C/c2ccc(F)cc2)c2nc3cc(Cl)ccc3cc2c1 | Active | ~75 | 15 | 884 | –
3820 | 16300 | – | COc1cc(NCCCCNC(=O)/C=C/c2ccc([N+](=O)[O-])cc2)c2nc3cc(Cl)ccc3cc2c1 | Active | ~75 | >40 | 1190 | –
> 70000 | 6660 | – | COc1cc(NCCCCNC(=O)/C=C/c2ccccc2)c2nc3cc(Cl)ccc3cc2c1 | Active | ~75 | >40 | 496 | –
10800 | 630 | – | COc1cc(NCCCCNC(=O)/C=C/c2ccc(C)cc2)c2nc3cc(Cl)ccc3cc2c1 | Active | – | >40 | – | –
10300 | 520 | – | COc1ccc(/C=C/C(=O)NCCCCNc2cc(OC)cc3cc4ccc(Cl)cc4nc23)cc1 | Active | ~75 | >40 | 1180 | –
4340 | 140 | – | COc1cc(NCCCCNC(=O)/C=C/c2cccc(F)c2)c2nc3cc(Cl)ccc3cc2c1 | Active | ~75 | >40 | 561 | –

More lines, now with the values behind:

SMILES | IC50 (Plasmodium falciparum [1]) [nM] | IC50 (Plasmodium falciparum [5]) [nM] | IC50 (Plasmodium falciparum [6]) [nM] | Activity (Plasmodium berghei [2]) | Activity (Huh-7) [%] | Activity (Plasmodium falciparum [3]) [%] | IC50 (Plasmodium berghei [4]) [nM] | IC50 (Plasmodium berghei [7]) [nM]
COc1cc(NCCCCNC(=O)/C=C/c2ccc(C(C)C)cc2)c2nc3cc(Cl)ccc3cc2c1 | – | – | – | Active | – | – | 129 | –
COc1cc(NCCCCNC(=O)/C=C/c2ccc(N(C)C)cc2)c2nc3cc(Cl)ccc3cc2c1 | – | – | – | Active | – | 15 | – | –
COc1cc(NC(C)CCCN)c2ncccc2c1 (stereo not given) [PRIMAQUINE] | – | – | – | – | – | – | 12300 | –
COc1cc(NCCCCNC(=O)/C=C/c2ccc(Cl)cc2)c2nc3cc(Cl)ccc3cc2c1 | – | – | – | Active | ~75 | 15 | 998 | –
COc1cc(NCCCCNC(=O)/C=C/c2ccc(C(F)(F)F)cc2)c2nc3cc(Cl)ccc3cc2c1 | – | – | – | Active | – | 15 | – | –
COc1cc(NCCCCN)c2nc3cc(Cl)ccc3cc2c1 | – | – | 5640 | – | – | – | – | 2220
COc1cc(NCCCCNC(=O)/C=C/c2ccc(OC)c(OC)c2)c2nc3cc(Cl)ccc3cc2c1 | – | – | – | Active | – | 15 | – | –
COc1cc(NCCCCNC(=O)/C=C/c2ccc(Br)cc2)c2nc3cc(Cl)ccc3cc2c1 | – | – | – | Active | – | 15 | – | –
